Compound activity deposited in PubChem by several laboratories.
HCV NS3 hel inh – inhibitors of HCV NS3 helicase, primary screen, biochemical, Cy5 molecular beacon fluorescence; NS3 helicase DNA unwinding; inhibition, % at 10.9 µM; 290,000 compounds, 0.56% hits; AID 1800, 2009;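 active means inhibition above the mean of all tested compounds plus 3 SD, set per campaign, cut at about 35% in these data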;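 further: 0% = DMSO wells and 100% = thioflavine S control wells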
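System: NS3 helicase fragment of HCV / Schedule: 1 h at 25 °C / Control set: DMSO alone as 0% and 110 µM thioflavine S as 100% / Reagent: Cy5/quencher beacon DNA duplex and ATP to start / Technique: Cy5 fluorescence / Replication: singlicate / Evaluation: % inhibition of end-to-start signal ratio versus controls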
HCV core dimer – inhibitors of HCV core protein dimerization, primary screen, biochemical, TR-FRET, high-throughput. 300,000 compounds, 0.33% hits. inhibition, % at 5 µM. AID 1899, 2009. TR-FRET GST/Flag-core106 dimerization, 1536-well;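 active means inhibition above the mean of all tested compounds plus 3 SD, set per screening campaign, cut at about 45% in these data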
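Assay system – GST-tagged and Flag-tagged HCV core protein residues 1-106 · Quantity – core106 proteins, GST 13.5 nM and Flag 17 nM · Benchmarks – unlabelled core106 and no-GST-core106 wells · Read-out basis – percent inhibition of core106 dimerization signal · Detection – time-resolved FRET, ex 340 nm, em 617 and 671 nm · Schedule – 4 h at 22.5 °C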
GPR7 antagonist – GPR7 receptor antagonists, primary screen, cell-based, fluorescence, single concentration; Neuropeptides B/W receptor type 1 (Homo sapiens), P48145; GPR7-expressing cells, fluorescence antagonist assay; inhibition, % at 4.4 µM; 290,000 compounds, 1.1% hits; AID 1861, 2009; in the data active means inhibition above about 16%, passing the limit was not always enough;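 further: cells stimulated with the agonist NPW; 0% = agonist with vehicle and 100% = vehicle without agonist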
Target sequence (P48145 whole entry, looked up): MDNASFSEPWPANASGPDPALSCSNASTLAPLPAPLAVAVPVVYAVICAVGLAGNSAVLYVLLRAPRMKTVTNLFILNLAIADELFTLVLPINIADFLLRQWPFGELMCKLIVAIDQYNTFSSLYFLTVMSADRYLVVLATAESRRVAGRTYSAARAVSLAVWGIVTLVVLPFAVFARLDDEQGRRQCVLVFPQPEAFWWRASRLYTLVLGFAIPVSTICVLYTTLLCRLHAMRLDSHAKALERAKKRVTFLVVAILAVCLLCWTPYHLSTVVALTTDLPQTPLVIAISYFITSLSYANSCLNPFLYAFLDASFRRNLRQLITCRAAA
pCIP destab – p/CIP-EGFP fusion destabilizers, primary screen, fluorescence, F442A cells | Q05BA5 | 16 h | decrease of EGFP signal, % at 10 µM | 290,000 compounds, 0.01% hits;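 active means EGFP signal decrease of at least 30% at 10 µM or well 3 SD below plate mean, unless failing retest; inactive means the rest, including hits failing retest or dose response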
FID counter – compounds displacing fluorescent DNA intercalator, primary screen, artefact control for HCV NS3 helicase inhibitor project, biochemical, FID fluorescence | 290,000 compounds, 0.17% hits | DNA fluorescent intercalator displacement | AID 1845, 2009 | inhibition, % at 7.9 µM; in the data active means inhibition above about 37%;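 further: 0% = vehicle and 100% = reference compound; higher means more ethidium bromide displaced from hairpin DNA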
GPR7 antag cf – GPR7 receptor antagonists, confirmation, cell-based, fluorescence, single concentration; inhibition, % at 4.4 µM; GPR7-expressing cells, calcium fluorescence antagonist mode; 2,400 compounds, 52% hits; shares compounds with GPR7 antagonist; AID 1952, 2009; in the data active means inhibition above about 24%;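 further: stimulated with the GPR7 agonist NPW; 0% = agonist plus vehicle and 100% = vehicle alone without agonist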
MCHR1 antag – MCHR1 antagonists in cells, counter-screen for GPR7 antagonist project, cell-based, fluorescence, human. shares compounds with GPR7 antagonist. MCHR1-expressing cells, fluorescence antagonist assay. inhibition, % at 4.4 µM. 2,400 compounds, 62% hits; in the data active means inhibition above about 22%;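 further: 0% = vehicle with agonist and 100% = vehicle without agonist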
* hit, by the source's call; x = no result shown. The list is not random: actives were taken first. Their share in the collection is about 1.9%.

SMILES | HCV NS3 hel inh | HCV core dimer | GPR7 antagonist | pCIP destab | FID counter | GPR7 antag cf | MCHR1 antag
Fc1ccc(NC(=S)NCCc2ccccc2)c(F)c1F | 9 | 2 | 28* | -15 | 3 | 8 | 55*
COC(=O)c1cc(NC(=O)c2c(-c3c(Cl)cccc3Cl)noc2C)ccc1N1CCOCC1 | 15 | 4 | 24* | -3 | -30 | 1 | 7
O=C(Nc1ccc(S(=O)(=O)N2CCCCC2)cc1)c1ccc(CN2CCc3ccccc3C2)cc1 | -74 | 12 | 25* | -10 | 15 | 49* | 57*
O=C(CSc1nnc(Cc2ccccc2)n1Cc1ccco1)NC1CCCC1 | 9 | 0 | 33* | -15 | -31 | 26* | 13
COc1ccccc1N(CCC#N)C(=O)CSc1ccc2c(c1)OCCO2 | -10 | -4 | 36* | 11 | -30 | 2 | 8
Cc1cc(NC(=O)c2ccc(C)c([N+](=O)[O-])c2)no1 | 5 | -10 | 5 | -5 | 1 | x | x
CS(=O)(=O)N(Cc1ccc(Cl)cc1)c1ccc(C(=O)N2CCN(c3ccccc3)CC2)cc1 | -21 | 2 | 21* | 2 | -26 | 38* | 46*
N#Cc1c(NC(=O)CN2C(=O)c3ccccc3C2=O)oc(-c2ccccc2)c1-c1ccccc1 | 7 | 18 | -14 | x | -1 | x | x
OC(CNCC1CCCO1)Cn1c2ccccc2c2ccccc21 (configuration not stated) | -12 | -10 | 6 | -7 | 21 | x | x
O=C(/C=C/c1ccoc1)c1ccccc1O | -2 | -9 | -8 | -9 | -1 | x | x
O=C(NC1CCSc2ccccc21)c1cccc(Br)c1 (configuration not stated) | 4 | -14 | 27* | -3 | -12 | 12 | 19
CC(=O)Nc1ccc(NC(=O)COC(=O)C2c3ccccc3Oc3ccccc32)cc1 | 9 | x | 23* | 2 | -16 | 3 | 7
CC(=O)Nc1ccc(S(=O)(=O)N2CCN(c3nc4ccccc4n3CC(C)C)CC2)cc1 | 0 | x | 27* | 12 | -45 | -10 | 5
c1ccc2c(-c3ccncc3)c[nH]c2c1 | 2 | -3 | 23* | -2 | 5 | -18 | 12
CN(C)CCCN(C(=O)CCOc1ccccc1)c1nc2c(F)cccc2s1 | -23 | x | -5 | -4 | 7 | x | x
COc1nc(C)ccc1-c1noc(-c2ccco2)n1 | 6 | 1 | -6 | -3 | -9 | x | x
CCCOc1ccc(-c2csc(N)n2)cc1[N+](=O)[O-] | 0 | 3 | 27* | 5 | 5 | 13 | 26*
CCOC(=O)c1cn[nH]c1NC(=S)Nc1ccc(OC)cc1 | 10 | -1 | 30* | 4 | -3 | 26* | 21
COc1cc(CNc2ccccc2Oc2cc(=O)n(C)c(=O)n2C)cc(OC)c1OC | -6 | -10 | 37* | -7 | -27 | 25* | 24*
CC(=O)c1ccc(N2CCN(c3ncccn3)CC2)c([N+](=O)[O-])c1 | 7 | -7 | 35* | -5 | -13 | 13 | 18
COc1ccc(CCN(C)C(=S)Nc2ccc(SC(F)F)cc2)cc1OC | 1 | -6 | 39* | -11 | -15 | 12 | 11
Cc1ccc(S(=O)(=O)NCCNc2ccc([N+](=O)[O-])cc2)cc1 | 9 | -7 | 17 | -14 | 0 | x | x
CCn1nc(C(C)C)cc1C(=O)N1CCCC(CO)(Cc2ccc(F)cc2F)C1 (configuration not stated) | 26 | 3 | 28* | -3 | -66 | 10 | 27*
CCC(=O)N1CCc2cc(Br)cc(S(=O)(=O)CC(=O)OC)c21 | -4 | 2 | -10 | -19 | -1 | x | x
CCCC(CCC)C(=O)Nc1ccc2c(c1)N(C(=O)CN1CCN(C)CC1)c1ccccc1CC2 | -56 | -12 | 58* | -4 | 49* | 39* | 22*
SMILES | HCV NS3 hel inh | HCV core dimer | GPR7 antagonist | pCIP destab | FID counter | GPR7 antag cf | MCHR1 antag
O=C(CN(Cc1ccccc1Cl)C(=O)c1csnn1)NC1CCCC1 | -5 | 0 | 3 | 3 | -10 | x | x
Cc1ccc(OCC(O)Cn2c(=N)n(CCN3CCCCC3)c3ccccc32)cc1 (configuration not stated) | -48 | -7 | 28* | -1 | 32 | 41* | 39*
CC(=O)c1c(OC(=O)c2ccco2)c2ccccc2n1C | 9 | -41 | -16 | 2 | -15 | x | x
O=C(COC(=O)c1cc(-c2cccs2)nc2ccccc12)NC1CCS(=O)(=O)C1 (configuration not stated) | -6 | -1 | -10 | 14 | -5 | x | x
Cc1cc(N2CCC(C)CC2)nc(NCc2ccccc2)n1 | -75 | -6 | 30* | -11 | 10 | 58* | 83*
Cc1cccc(OCC(=O)Nc2ccccc2N2CCN(C)CC2)c1 | 7 | 0 | 31* | 0 | 3 | 19 | 49*
Cc1cccc(C(=O)Nc2ccc(C(=O)/C=C/c3ccncc3)cc2)c1 | -17 | 16 | 46* | -3 | -14 | 74* | 104*
COc1ccc(C(C(=O)NC2CCCCC2)N(C(=O)c2ccco2)c2ccccc2OC)cc1 (configuration not stated) | -3 | 0 | 29* | -9 | -49 | 17 | 14
O=C(Nc1cccc(CNCCc2c[nH]c3ccccc23)c1)c1ccccc1Cl | -74 | 8 | 47* | -8 | 11 | 54* | 51*
COc1nc(Cl)cn(-c2ccc(C)cc2)c1=O | 6 | 3 | 1 | -20 | -2 | x | x
OC(CNCC1CCCO1)Cn1c2ccc(Cl)cc2c2cc(Cl)ccc21 (configuration not stated) | -96 | -17 | 53* | -12 | 25 | 53* | 54*
Cc1cccc(C(=O)N2CCCC(N3CCN(Cc4ccc5c(c4)OCO5)CC3)C2)n1 (configuration not stated) | 32 | -12 | 27* | 5 | 4 | -11 | 2
COc1cccc(C(=O)Nc2ccc(C(=O)c3ccncc3)cc2)c1 | 23 | -13 | 23* | 11 | -17 | 23 | 47*
O=C(CN1CCN(Cc2cccc(F)c2)CC1)Nc1ccccc1F | 5 | -3 | -13 | -11 | -11 | x | x
